These results are taken from ChEMBL document CHEMBL1667769, “Sodium [2'-[(cyclopropanecarbonyl-ethyl-amino)-methyl]-4'-(6-ethoxy-pyridin-3-yl)-6-methoxy-biphenyl-3-yl]-acetate (AM432): a potent, selective prostaglandin D2 receptor antagonist” (Bioorg Med Chem Lett, 2011).

In experiment [1] the target is T1, Prostaglandin D2 receptor 2 (Homo sapiens, UniProt Q9Y5Y4).
T1 sequence (Q9Y5Y4 whole entry): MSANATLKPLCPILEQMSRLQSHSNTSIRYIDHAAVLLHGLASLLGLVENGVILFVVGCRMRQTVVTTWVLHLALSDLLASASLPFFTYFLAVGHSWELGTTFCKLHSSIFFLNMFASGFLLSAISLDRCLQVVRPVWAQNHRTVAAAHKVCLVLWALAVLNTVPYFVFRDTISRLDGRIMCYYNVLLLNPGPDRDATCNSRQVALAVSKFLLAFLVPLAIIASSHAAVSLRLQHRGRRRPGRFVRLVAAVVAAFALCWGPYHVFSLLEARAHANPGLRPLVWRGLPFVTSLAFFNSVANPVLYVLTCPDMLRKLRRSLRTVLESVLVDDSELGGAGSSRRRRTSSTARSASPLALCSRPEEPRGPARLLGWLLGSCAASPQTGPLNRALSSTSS
The experiment in a line: Displacement of [3H]PGD2 from human CRTh2 receptor expressed in 293 cells by liquid scintillation counting. The experiment is classed as cell-based, HEK293. Summed up:
(§1)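 Membranes from 293 cells stably expressing human DP₂ incubated with [³H]-PGD₂ and increasing compound concentrations. Membranes harvested and washed; bound [³H]-PGD₂ counted. IC₅₀ taken as concentration giving 50% inhibition of binding. Run without and with 0.2% human serum albumin. Values averaged from three experiments (five for the lead).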
For orientation: Displacement assays read how much labelled ligand stays bound in the presence of the test substance.

Experiment [2] has as its target T1, Prostaglandin D2 receptor 2. The experiment in a line: Displacement of [3H]PGD2 from human CRTh2 receptor expressed in 293 cells by liquid scintillation counting in presence of 0.2 % HSA. It counts as cell-based, HEK293. In short, it runs like this:
as §1

As for `CCN(Cc1cc(-c2cnn(C)c2)ccc1-c1cc(CC(=O)O)ccc1OC)C(=O)C1CC1`, the half-maximal inhibitory concentration (IC50) in experiment [1] was 0.027 µM; in experiment [2], 0.037 µM.

With `CCN(Cc1cc(-c2cnc3ccccc3c2)ccc1-c1cc(CC(=O)O)ccc1OC)C(=O)C1CC1`, the IC50 in experiment [1] amounted to 0.007 µM; in experiment [2], 0.052 µM.

For `CCN(Cc1cc(NS(=O)(=O)c2ccc(Cl)cc2)ccc1-c1cc(CC(=O)O)ccc1OC)C(=O)OCc1ccccc1`, the IC50 in experiment [1] was found to be 0.003 µM; in experiment [2], 0.09 µM.

For the compound `CCN(Cc1cc(-c2ccc(F)cn2)ccc1-c1cc(CC(=O)O)ccc1OC)C(=O)C1CC1`, the IC50 in experiment [1] turned out to be 0.009 µM; in experiment [2] it was 0.06 µM.

In the case of `CCN(Cc1cc(C(C)(C)O)ccc1-c1cc(CC(=O)O)ccc1OC)C(=O)OCc1ccccc1`, the IC50 in experiment [1] was 0.012 µM; in experiment [2], 0.024 µM.

For the compound `CCN(Cc1cc(NC(C)=O)ccc1-c1cc(CC(=O)O)ccc1OC)C(=O)OCc1ccccc1`, the IC50 in experiment [1] worked out at 0.007 µM; in experiment [2] it was 0.06 µM.

As usually defined, the IC50 is the point on the concentration scale where inhibition reaches its midpoint.
